Reference: ChEMBL document CHEMBL2412990, “Synthesis and pharmacological evaluation of new N-phenylpiperazine derivatives designed as homologues of the antipsychotic lead compound LASSBio-579” (Eur J Med Chem, 2013)
Active and inactive are the calls of the source. The rule behind the calls is not given here.

Tests used:
[1] = molecular target: T1, 5-hydroxytryptamine receptor 1A (Rattus norvegicus) (UniProt P19327); experiment: Antagonist activity at 5HT1A receptor in rat brain hippocampal membranes assessed as inhibition of [3H]-8-OH-DPAT binding to receptor after 15 mins by competition assay in absence of GTP; format: cell membranes
T1 sequence (whole entry): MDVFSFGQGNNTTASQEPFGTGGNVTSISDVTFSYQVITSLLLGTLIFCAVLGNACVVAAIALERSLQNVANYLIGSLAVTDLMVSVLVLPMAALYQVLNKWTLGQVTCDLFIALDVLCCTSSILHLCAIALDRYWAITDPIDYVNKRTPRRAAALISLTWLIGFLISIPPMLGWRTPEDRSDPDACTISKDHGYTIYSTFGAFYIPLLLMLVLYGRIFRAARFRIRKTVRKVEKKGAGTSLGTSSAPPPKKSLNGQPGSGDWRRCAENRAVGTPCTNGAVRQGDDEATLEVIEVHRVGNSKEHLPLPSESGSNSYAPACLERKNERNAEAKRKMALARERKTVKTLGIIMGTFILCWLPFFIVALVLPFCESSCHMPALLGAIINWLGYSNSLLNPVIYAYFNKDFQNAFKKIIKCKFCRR
How it was run: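 Hippocampal membranes, 40 µg protein, incubated with 1 nM [3H]-8-OH-DPAT at 37 °C for 15 min under yellow light. Buffer was 50 mM Tris-HCl pH 7.4 with 1 mM CaCl2, 1 mM MnCl2 and pargyline. Non-specific binding was defined with 5-HT. Filters were soaked in 0.5% polyethyleneimine. IC50 came from nonlinear regression fitted with one or two sites. Ki by Cheng-Prusoff, using Kd from saturation experiments.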

[2] = molecular target: T1, 5-hydroxytryptamine receptor 1A (Rattus norvegicus); experiment: Antagonist activity at 5HT1A receptor in rat brain hippocampal membranes assessed as inhibition of [3H]-8-OH-DPAT binding to receptor after 15 mins by competition assay in presence of GTP; format: cell membranes
[3] = molecular target: 5-hydroxytryptamine receptor 2A (Rattus norvegicus) (UniProt P14842); experiment: Antagonist activity at 5HT2A receptor in rat brain cortical membranes assessed as inhibition of [3H]-ketanserin binding to receptor after 15 mins by competition assay in absence of GTP; format: cell membranes
5-hydroxytryptamine receptor 2A (Rattus norvegicus), sequence (P14842 whole entry): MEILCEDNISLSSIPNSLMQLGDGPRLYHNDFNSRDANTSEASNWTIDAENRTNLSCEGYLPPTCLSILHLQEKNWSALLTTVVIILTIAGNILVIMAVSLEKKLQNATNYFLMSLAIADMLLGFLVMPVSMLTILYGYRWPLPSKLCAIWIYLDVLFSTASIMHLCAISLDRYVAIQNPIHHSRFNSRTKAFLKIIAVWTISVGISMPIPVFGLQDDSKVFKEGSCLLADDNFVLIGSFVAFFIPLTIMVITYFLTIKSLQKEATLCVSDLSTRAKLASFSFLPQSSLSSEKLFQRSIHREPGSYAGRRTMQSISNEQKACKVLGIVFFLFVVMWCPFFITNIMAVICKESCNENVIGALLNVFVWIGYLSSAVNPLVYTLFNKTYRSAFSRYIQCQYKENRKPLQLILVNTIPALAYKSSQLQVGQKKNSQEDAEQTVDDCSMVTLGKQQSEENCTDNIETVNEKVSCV
How it was run: (§1)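 Rat cortical membranes, 150 µg protein, with 1 nM [3H]-ketanserin and 100 nM prazosin in 50 mM Tris-HCl pH 7.4, 37 °C, 15 min. Non-specific binding was defined with ketanserin. For the GTP shift, paired competition curves were run without and with guanylyl nucleotide (0.1 mM Gpp(NH)p or 1 mM GTP).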

[4] = molecular target: 5-hydroxytryptamine receptor 2A (Rattus norvegicus) (UniProt P14842); experiment: Antagonist activity at 5HT2A receptor in rat brain cortical membranes assessed as inhibition of [3H]-ketanserin binding to receptor after 15 mins by competition assay in presence of GTP; format: cell membranes; how it was run: as §1
Mus musculus [5] = experiment: Antipsychotic activity in CF1 mouse assessed as prevention of ketamine-induced hyperlocomotion at 0.01 mg/kg, po administered 30 mins prior ketamine challenge measured for 20 mins post challenge; format: functional, organism-based; design: dose 0.01 mg/kg
How it was run: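 Mice were pretreated (reference drug orally after 2 h fast; test compound i.p.) and placed in the arena centre. Ketamine 10 mg/kg s.c. was given 30 min later. A blinded observer counted total square crossings over 20 min in a dimly lit room. n = 7–8. Analysed by one-way ANOVA with Newman-Keuls post hoc test.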

Mus musculus [6] = experiment: Antipsychotic activity in CF1 mouse assessed as prevention of apomorphine-induced climbing behaviour at 0.5 mg/kg, po administered 30 mins prior apomorphine challenge measured 5 to 30 mins post challenge; format: functional, organism-based; design: dose 0.5 mg/kg
How it was run: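 Reference drug given orally to mice fasted 2 h. Apomorphine 4 mg/kg s.c. was given 30 min later. Climbing was scored 0–4 at 5-min intervals up to 30 min and summed as the climbing index. n = 8–9. Analysed by one-way ANOVA with Newman-Keuls post hoc test.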

Mus musculus [7] = experiment: Antipsychotic activity in CF1 mouse assessed as prevention of apomorphine-induced climbing behaviour at 15 mg/kg, po administered 30 mins prior apomorphine challenge measured 5 to 30 mins post challenge; format: functional, organism-based; design: dose 15 mg/kg
How it was run: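 Male CF1 mice (25-35 g), given the drug orally (10 ml/kg, fasted 2 h) and then kept in metal-bar cages for 30 min. Apomorphine 4 mg/kg was then given s.c. Climbing was scored 0-4 for 1 min at 5, 10, 15, 20, 25 and 30 min, and the scores were summed per animal as a climbing index. n = 8-9. One-way ANOVA with Student-Newman-Keuls post hoc test.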

Mus musculus [8] = experiment: Antipsychotic activity in CF1 mouse assessed as prevention of ketamine-induced hyperlocomotion at 1 mg/kg, po administered 30 mins prior ketamine challenge measured for 20 mins post challenge; format: functional, organism-based; design: dose 1 mg/kg
How it was run: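 Male CF1 mice, dosed orally (10 ml/kg, fasted 2 h) and placed at the centre of the apparatus in a dimly lit room. Ketamine 10 mg/kg was given s.c. 30 min later. A blinded observer counted square crossings over 20 min. n = 7-8. One-way ANOVA with Student-Newman-Keuls post hoc test.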

COc1ccccc1N1CCN(CCN(C(=O)c2ccc(F)cc2)c2ccccn2)CC1
inhibition [1]: Active | inhibition [2]: Active

O=C(c1ccc(F)cc1)C1CCN(CCn2c(=O)[nH]c3ccccc3c2=O)CC1
inhibition [3]: Active | inhibition [4]: Active

O=C(CCCN1CCC(O)(c2ccc(Cl)cc2)CC1)c1ccc(F)cc1
Activity (Mus musculus [5]): inactive | Activity (Mus musculus [6]): Active

CN1CCN(C2=Nc3cc(Cl)ccc3Nc3ccccc32)CC1
Activity (Mus musculus [7]): Active | Activity (Mus musculus [8]): Active
